These results are taken from ChEMBL document CHEMBL4406881, “Design, synthesis and biological evaluation of benzoylacrylic acid shikonin ester derivatives as irreversible dual inhibitors of tubulin and EGFR” (Bioorg Med Chem, 2019).

One data set has as its system HeLa. As to the kind of experiment: Antiproliferative activity against human HeLa cells assessed as reduction in cell viability after 24 hrs by MTT assay. The class given is functional, cell-based. In outline: (§1)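 MTT colorimetric assay. Cells in log phase in medium with 10% FBS were seeded at 10⁴ cells/well and left overnight at 37 °C, 5% CO₂ to reattach. Compounds were added at 0.1, 1, 10 and 100 μM in 10% FBS for 24 h. IC50 reported as mean ± SD of three independent experiments.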
On the technique in general: Formazan colour is commonly taken as a measure of viable cells.

A short description of data set [1]: Cytotoxicity against human LO2 cells assessed as reduction in cell viability after 24 hrs by MTT assay. The data set is classed as cell-based, L02. In outline: as §1
The test system of data set [2] is A549. As to the kind of experiment: Antiproliferative activity against human A549 cells assessed as reduction in cell viability after 24 hrs by MTT assay. The data set is classed as functional, cell-based. The note with it: A549, 24 h.
The target of data set [3] is T1, Epidermal growth factor receptor (Homo sapiens, UniProt P00533). As to the kind of experiment: Inhibition of C-terminal His-tagged N-terminal GST-tagged human EGFR (668 to 1210 residues) expressed in baculovirus infected Sf9 cells after 30 mins in presence of gamma-[32p-ATP] binding assay.
Another data set relates to NCI-H1975. As to the kind of experiment: Antiproliferative activity against human NCI-H1975 cells assessed as reduction in cell viability after 24 hrs by MTT assay. The data set is classed as functional, cell-based. To be noted: NCI-H1975, 24 h. In outline:
as §1

The next data set concerns NCI-H460. As to the kind of experiment: Antiproliferative activity against human H460 cells assessed as reduction in cell viability after 24 hrs by MTT assay. To be noted: NCI-H460, 24 h. The data set is classed as functional, cell-based. The essentials:
as §1

The next data set deals with MCF7. In words: Antiproliferative activity against human MCF7 cells assessed as reduction in cell viability after 24 hrs by MTT assay. The note with it: MCF7, 24 h. The data set is classed as functional, cell-based. In outline:
as §1

Data set [4] concerns the target T1, Epidermal growth factor receptor. In words: Potency index, ratio of shi-konin IC50 to compound IC50 for inhibition of C-terminal His-tagged N-terminal GST-tagged human EGFR (668 to 1210 residues) expressed in baculovirus infected Sf9 cells after 30 mins in presence of gamma-[32p-ATP] binding assay.
In a further data set the target is Tubulin (Homo sapiens) (UniProt P68371+Q9H4B7+P0DPH7+P68366+Q13509+Q71U36+P04350+Q3ZCM7+P07437+P68363+Q9BQE3+Q6PEY2+Q13885+Q9BVA1+Q9BUF5). In words: Inhibition of microtubule polymerization in human A549 cells assessed as polymerized tubulin expression at 1 uM after 24 hrs by immuno blot analysis. The class given is cell-based.
The test system of data set [5] is A549. As to the kind of experiment: Induction of apoptosis in human A549 cells assessed as low mitochondrial membrane potential after 20 mins by JC-1 staining-based flow cytometric analysis (reference value: 6.3%). The class given is functional.
Data set [6] deals with A549. In words: Induction of apoptosis in human A549 cells assessed as high mitochondrial membrane potential after 20 mins by JC-1 staining-based flow cytometric analysis (reference value: 90.6%). The class given is functional. (Flow cytometry measures light scatter and fluorescence of single cells or particles in a stream.)
Data set [7] is described as follows: Toxicity in ip dosed Balb/c mouse xenografted with human A549 cells assessed as reduction in body weight at 2 mg/kg, ip administered once every two days for 32 days and measured for every 2 days. The class given is organism-based. The note with it: in vivo. The essentials: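 Female BALB/c nude mice (5-6 weeks) received 6×10^6 A549 cells s.c. in the flank. After two weeks (tumours ~90 mm³) they were split into 5 groups (n = 8). Dosing was 2 or 4 mg/kg, dissolved in DMSO, i.p. once every two days for 16 doses; DMSO vehicle served as control. Body weight and tumour volume (L×S²/2) were recorded every two days; mice were killed at day 32.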
On the technique in general: A xenograft is tissue or cells of one species grown in another, often human tumour cells in immunodeficient mice.

T1 sequence (P00533 whole entry, the tested form may be a part): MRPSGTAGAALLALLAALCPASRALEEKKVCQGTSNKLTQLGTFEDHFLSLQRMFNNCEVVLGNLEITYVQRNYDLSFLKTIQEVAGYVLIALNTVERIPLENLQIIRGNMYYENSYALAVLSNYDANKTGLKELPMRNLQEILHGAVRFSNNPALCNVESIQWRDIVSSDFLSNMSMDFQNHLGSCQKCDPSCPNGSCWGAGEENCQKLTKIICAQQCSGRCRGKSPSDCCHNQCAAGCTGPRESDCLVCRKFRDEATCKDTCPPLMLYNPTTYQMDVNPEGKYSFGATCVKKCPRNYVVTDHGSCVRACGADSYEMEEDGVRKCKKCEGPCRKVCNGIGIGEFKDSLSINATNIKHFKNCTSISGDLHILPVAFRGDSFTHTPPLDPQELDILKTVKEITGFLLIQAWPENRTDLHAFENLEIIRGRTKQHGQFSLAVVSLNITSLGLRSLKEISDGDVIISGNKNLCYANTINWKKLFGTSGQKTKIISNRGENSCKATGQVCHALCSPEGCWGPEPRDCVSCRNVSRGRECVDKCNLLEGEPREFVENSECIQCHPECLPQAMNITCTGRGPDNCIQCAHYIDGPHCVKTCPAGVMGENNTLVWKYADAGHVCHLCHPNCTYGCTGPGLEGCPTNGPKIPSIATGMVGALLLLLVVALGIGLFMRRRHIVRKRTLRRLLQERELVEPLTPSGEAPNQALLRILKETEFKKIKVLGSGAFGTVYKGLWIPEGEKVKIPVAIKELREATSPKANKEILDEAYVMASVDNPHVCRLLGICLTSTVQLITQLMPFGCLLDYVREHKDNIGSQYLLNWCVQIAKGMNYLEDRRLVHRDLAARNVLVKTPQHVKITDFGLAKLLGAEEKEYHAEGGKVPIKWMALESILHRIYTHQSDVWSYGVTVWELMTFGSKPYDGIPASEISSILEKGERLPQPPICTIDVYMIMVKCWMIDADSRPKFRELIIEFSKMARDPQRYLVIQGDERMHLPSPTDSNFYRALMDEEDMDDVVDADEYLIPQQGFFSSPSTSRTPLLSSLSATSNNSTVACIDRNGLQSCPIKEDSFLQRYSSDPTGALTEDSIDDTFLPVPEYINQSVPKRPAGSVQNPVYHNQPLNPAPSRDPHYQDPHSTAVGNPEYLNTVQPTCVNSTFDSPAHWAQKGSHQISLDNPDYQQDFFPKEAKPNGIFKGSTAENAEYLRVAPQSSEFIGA

What is called IC50 is the concentration that inhibits the measured activity by half. In general, CC50 refers to the concentration giving 50% cytotoxicity. On to `CC(C)=CC[C@@H](OC(=O)/C=C\C(=O)c1ccc(C)c(Br)c1)C1=CC(=O)c2c(O)ccc(O)c2C1=O`, for which the IC50 in the data set on HeLa was 17.2 µM; with A549 [2], 15.4 µM; in data set [3], > 0.15 µM; in the data set on NCI-H1975, 22.5 µM; with NCI-H460, 4.21 µM; in the data set on MCF7 it was 14.3 µM. The CC50 at 24 h in data set [1] is > 100 µM.
On to `CC(C)=CC[C@@H](OC(=O)/C=C\C(=O)c1ccc(Br)cc1)C1=CC(=O)c2c(O)ccc(O)c2C1=O`, for which the half-maximal inhibitory concentration (IC50) in the data set with HeLa was found to be 8.02 µM; in the data set with A549 [2], 9.19 µM; in [3] it was 0.12 µM; in the data set on NCI-H1975, 13.3 µM; in the data set on NCI-H460 it was 6.51 µM; in the data set with MCF7, 9.31 µM. Further, the CC50 at 24 h in data set [1] was > 100 µM.
In the case of `CC(C)=CC[C@@H](OC(=O)/C=C\C(=O)c1cc(Cl)ccc1C)C1=CC(=O)c2c(O)ccc(O)c2C1=O`, the IC50 in the data set on HeLa worked out at 9.34 µM; with A549 [2], 13.2 µM; in data set [3] it was 0.146 µM; in the data set on NCI-H1975, 18.3 µM; in the data set with NCI-H460, 10.3 µM; in the data set on MCF7 it was 18.6 µM. For the same compound, the CC50 at 24 h in data set [1] was determined as 83.3 µM.
As to `CC(C)=CC[C@@H](OC(=O)/C=C\C(=O)c1ccc(C)cc1F)C1=CC(=O)c2c(O)ccc(O)c2C1=O`, the IC50 in the data set on HeLa worked out at 15.1 µM; in the data set with A549 [2], 12.6 µM; in data set [3] it was 0.12 µM; in the data set on NCI-H1975, 9.56 µM; in the data set on NCI-H460 it was 13.6 µM; with MCF7, 6.64 µM. Further, in [1], the CC50 at 24 h was > 100 µM.
In the case of `CC(C)=CC[C@@H](OC(=O)/C=C\C(=O)c1ccc(C)cc1Cl)C1=CC(=O)c2c(O)ccc(O)c2C1=O`, the IC50 with HeLa is 10.1 µM; in the data set with A549 [2], 6.23 µM; in [3], 0.105 µM; with NCI-H1975 it was 9.56 µM; in the data set with NCI-H460, 8.16 µM; in the data set on MCF7, 6.63 µM. In addition, the CC50 at 24 h in data set [1] is > 100 µM.
For the compound `CN(C)C/C=C/C(=O)Nc1cc2c(Nc3ccc(F)c(Cl)c3)ncnc2cc1O[C@H]1CCOC1` [AFATINIB], the IC50 turned out to be 6.39 µM in the data set on HeLa, 5.55 µM in the data set with NCI-H1975, 6.14 µM in the data set with NCI-H460 and 7.62 µM with MCF7. The CC50 at 24 h in [1] was found to be 25.3 µM.
Consider `CC(C)=CC[C@@H](OC(=O)/C=C\C(=O)c1cc(F)ccc1C)C1=CC(=O)c2c(O)ccc(O)c2C1=O`, for which the IC50 in the data set with HeLa came out at 14.2 µM; with A549 [2], 13.4 µM; in [3] it was 0.0234 µM; with NCI-H1975, 7.26 µM; in the data set on NCI-H460, 8.35 µM; in the data set with MCF7 it was 10.1 µM. For the same compound, in data set [1], the CC50 at 24 h amounted to 93.5 µM. For the same compound, the Ratio IC50 in [4] came out at 6.
With `CC(C)=CC[C@@H](OC(=O)/C=C\C(=O)c1ccc(C)c(C)c1)C1=CC(=O)c2c(O)ccc(O)c2C1=O`, the IC50 stood at 10.1 µM in the data set on HeLa; 9.12 µM in the data set on A549 [2]; 0.119 µM in data set [3]; 15.7 µM in the data set with NCI-H1975; 11.3 µM in the data set with NCI-H460; 14.3 µM in the data set with MCF7. In addition, the CC50 at 24 h in data set [1] stood at 88.4 µM.
Regarding `CC(C)=CC[C@@H](OC(=O)/C=C\C(=O)c1ccc(Cl)cc1)C1=CC(=O)c2c(O)ccc(O)c2C1=O`, the IC50 in the data set on HeLa came out at 11.4 µM; in the data set with A549 [2], 8.52 µM; in data set [3], 0.0325 µM; with NCI-H1975 it was 11.8 µM; in the data set on NCI-H460, 11.7 µM; in the data set with MCF7, 9.62 µM. Further, in [1], the CC50 at 24 h was > 100 µM.
Take `CC(C)=CC[C@@H](OC(=O)/C=C\C(=O)c1ccccc1)C1=CC(=O)c2c(O)ccc(O)c2C1=O`: the IC50 was 17.6 µM with HeLa; 7.51 µM in the data set with A549 [2]; > 0.15 µM in [3]; 10.3 µM in the data set on NCI-H1975; 4.59 µM with NCI-H460; 19.4 µM with MCF7. The CC50 at 24 h in data set [1] was > 100 µM.
`CC(C)=CC[C@@H](OC(=O)/C=C\C(=O)c1cc(C)ccc1C)C1=CC(=O)c2c(O)ccc(O)c2C1=O`: the IC50 is 10.2 µM with HeLa; 13.1 µM in the data set with A549 [2]; > 0.15 µM in data set [3]; 10.2 µM with NCI-H1975; 13.2 µM in the data set on NCI-H460; 5.28 µM with MCF7. For the same compound, the CC50 at 24 h in data set [1] came to 78.1 µM.
With `CC(C)=CC[C@@H](OC(=O)/C=C\C(=O)c1ccc(C)cc1)C1=CC(=O)c2c(O)ccc(O)c2C1=O`, the IC50 with HeLa was 8.96 µM; in the data set on A549 [2] it was 9.72 µM; in [3] it was 0.0452 µM; with NCI-H1975, 10.2 µM; with NCI-H460 it was 11.4 µM; with MCF7 it was 9.14 µM. Further, in [1], the CC50 at 24 h was 64.2 µM.
On to `CC(=O)O[C@H]1C(=O)[C@@]2(C)[C@H]([C@H](OC(=O)c3ccccc3)[C@]3(O)C[C@H](OC(=O)[C@H](O)[C@@H](NC(=O)c4ccccc4)c4ccccc4)C(C)=C1C3(C)C)[C@]1(OC(C)=O)CO[C@@H]1C[C@@H]2O`, for which the fold change (FC) at Tubulin (Homo sapiens) came out at 0.82.
Turning to `CC(C)=CC[C@@H](OC(=O)/C=C\C(=O)c1ccc(C)cc1C)C1=CC(=O)c2c(O)ccc(O)c2C1=O`, the IC50 with HeLa is 18.6 µM; in the data set with A549 [2] it was 10.2 µM; in [3], > 0.15 µM; with NCI-H1975, 16.6 µM; in the data set on NCI-H460, 9.17 µM; in the data set on MCF7, 7.89 µM. In addition, in [1], the CC50 at 24 h was > 100 µM.
Take `CCc1ccc(C(=O)/C=C\C(=O)O[C@H](CC=C(C)C)C2=CC(=O)c3c(O)ccc(O)c3C2=O)cc1`: the IC50 was 15.2 µM in the data set on HeLa; 14.5 µM in the data set with A549 [2]; 0.0508 µM in [3]; 12.4 µM in the data set with NCI-H1975; 16.4 µM in the data set with NCI-H460; 9.37 µM in the data set on MCF7. Further, the CC50 at 24 h in data set [1] is 92.4 µM.
Take `N#CC(C#N)=NNc1cccc(Cl)c1` [CARBONYL CYANIDE M-CHLOROPHENYLHYDRAZONE]: the Activity came to 67.9% in the data set on A549 [5] and 26.5% with A549 [6].
Take `CC(C)=CC[C@@H](OC(=O)/C=C\C(=O)c1ccc(C)c(F)c1)C1=CC(=O)c2c(O)ccc(O)c2C1=O`: the IC50 in the data set with HeLa worked out at 8.27 µM; in the data set with A549 [2], 9.39 µM; in [3] it was 0.107 µM; with NCI-H1975, 7.25 µM; in the data set on NCI-H460, 10.1 µM; in the data set on MCF7, 7.68 µM. For the same compound, the CC50 at 24 h in data set [1] is > 100 µM.
`CC(C)=CC[C@@H](O)C1=CC(=O)c2c(O)ccc(O)c2C1=O` [SHIKONIN]: the Activity entry in [7] is recorded as “Toxic”. For the same compound, the IC50 was found to be 7.84 µM with HeLa; 6.13 µM in the data set on A549 [2]; 0.139 µM in data set [3]; 4.28 µM with NCI-H1975; 5.04 µM in the data set with NCI-H460; 9.55 µM with MCF7. In addition, the CC50 at 24 h in [1] was 12.2 µM.
